From PubChem
Only some compounds are listed: those with a hit (about 1.2% of all), similar ones and a draw of the others.
SR-BI uptake up = activators of SR-BI mediated DiI-HDL uptake, primary screen, ldlA[mSR-BI] CHO cells, DiI fluorescence; 3 h; 100 = double the neutral-control signal; activation, % at 12.5 µM; actives 0.096% (n = 320,000);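 active = mean replicate activation of at least 60% and every replicate at or above 60%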;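 note: 0% = median plate neutral-control signal and 100% = twice that signal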
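Material: SR-BI-overexpressing, LDLR-lacking CHO cells; schedule: compound exposure 3 h, 37 °C; reagent: DiI-labelled HDL at 10 µg/mL final; technique: bottom-read fluorescence, 550/595 nm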
Efflux pump mplx = inhibitors of Candida efflux pumps in yeast, primary screen, S. cerevisiae, Nile Red, multiplex; S. cerevisiae Candida pump triplex; inhibition, % at 10 µM; actives 0.44% (n = 330,000);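 active = plate passing quality check with inhibition over a set limit, or well fluorescence over plate mean plus 4 SD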;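 note: Nile Red retained in pooled yeast measured as flow cytometry median fluorescence; 0% = buffer negative control and 100% = Enniatin B positive control; higher means more Nile Red kept so more efflux inhibition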
CaV13 ICDI inh = Primary screen for inhibitors of IQ motif and Ca2+-dependent inactivation inhibitor domain binding in CACNA1D, Förster resonance energy transfer in living cells, …; HEK cells, CFP/YFP FRET ICDI-IQ, plate reader, 10 min; percent FRET-ratio fall versus neutral wells; inhibition, % at 12.3 µM; actives 0.098% (n = 340,000);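 active = mean replicate inhibition of at least 30% and at least 1% of replicates passing that level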;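 note: 0% = median of the neutral control wells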
SR-BI DiI inh = inhibitors of SR-BI mediated HDL lipid uptake, primary screen, ldlA[mSR-BI] cells, fluorescence, single point; inhibition, % at 12.5 µM; actives 0.96% (n = 320,000); Scavenger receptor class B member 1 (Mus musculus), Q61009; ldlA[mSR-BI] CHO cells, DiI-HDL uptake fluorescence, 3 h;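 active = mean replicate inhibition of at least 70% and a set share of replicates each scoring 70 or more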;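 note: 0% = median of neutral control wells and 100% = median of positive control wells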
Target sequence (Q61009 whole entry, looked up): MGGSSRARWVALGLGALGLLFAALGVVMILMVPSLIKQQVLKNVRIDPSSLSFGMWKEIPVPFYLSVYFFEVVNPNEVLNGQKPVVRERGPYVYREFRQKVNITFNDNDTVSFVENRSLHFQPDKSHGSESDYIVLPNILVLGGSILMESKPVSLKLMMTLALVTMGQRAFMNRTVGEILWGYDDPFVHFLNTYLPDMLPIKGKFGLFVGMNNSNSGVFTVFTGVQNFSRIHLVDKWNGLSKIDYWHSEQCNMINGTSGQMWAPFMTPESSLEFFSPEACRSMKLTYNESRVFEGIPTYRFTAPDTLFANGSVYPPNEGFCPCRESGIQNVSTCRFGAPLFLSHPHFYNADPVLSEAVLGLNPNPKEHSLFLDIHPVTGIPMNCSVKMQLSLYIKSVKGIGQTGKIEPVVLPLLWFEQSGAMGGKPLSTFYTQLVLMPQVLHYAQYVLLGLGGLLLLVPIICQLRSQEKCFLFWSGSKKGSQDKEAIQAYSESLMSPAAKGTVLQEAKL
FN deposit inh = inhibitors of fibronectin matrix deposition, primary screen, AH1F cells, Alexa488-fibronectin fluorescence, plate reader; AH1F fibroblasts, overnight; inhibition, % at 12.6 µM; actives 0.086% (n = 350,000); AID 743247, 2014;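 active = mean inhibition across replicates of 30% or more, regardless of how many single replicates reach that level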;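 note: positive control wells lacked labelled fibronectin entirely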
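Material: AH1F fibroblasts assembling fluorescent fibronectin matrix; amount: 10000 AH1F cells/well; medium: DMEM, 2% serum; reagent: Alexa488-fibronectin, 24 nM final in well; dosing: single compound dose, delivered by pin transfer; incubation: 1 h adhesion, overnight exposure; detection: fluorescence after three HBSS washes, excitation 485 nm, emission 525 nm; measure: fibronectin deposition inhibition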
Yeast cmpd fluor = counter-screen for efflux pump inhibitors: compound fluorescence. S. cerevisiae AD/pABC3, flow cytometry. shares compounds with Efflux pump mplx. actives 4% (n = 1,700). AID 588517. fluorescence ratio to DMSO, % at 10 µM;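 active = fluorescence ratio to DMSO above its plate's cutoff, the plate mean ratio plus 5 SD, cut at about 210% in these data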;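 note: unstained yeast with no Nile Red so the signal is compound autofluorescence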
Mdr1 pump inh = inhibitors of Candida albicans Mdr1 efflux, confirmation, flow cytometry, singleplex, Cherry Pick1 set; shares compounds with Efflux pump mplx; S. cerevisiae AD/CaMDR1, Nile Red efflux; inhibition, % at 10 µM; actives 1% (n = 1,700); AID 588518, 2011; in the data active = inhibition above about 26%;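 note: 0% = DMSO vehicle and 100% = reference inhibitor; higher means more Nile Red retained so more efflux inhibition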
Cdr2 pump inh = inhibitors of Candida albicans Cdr2 efflux pump, confirmation, S. cerevisiae AD/CaCDR2, flow cytometry, cherry pick 1, singleplex; shares compounds with Efflux pump mplx; Nile Red retention; Nile Red retention ratio vs DMSO, % at 10 µM; actives 4% (n = 1,700); AID 588520, 2011; in the data active = Nile Red retention ratio vs DMSO above about 190%;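 note: higher ratio means more blocking of Cdr2 efflux of the dye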
Cdr1 pump inh = inhibitors of Candida albicans Cdr1 efflux pump, confirmation, S. cerevisiae AD/CaCDR1, flow cytometry, cherry pick 1, singleplex | shares compounds with Efflux pump mplx | Nile Red efflux | inhibition, % at 10 µM | actives 1% (n = 1,700) | AID 588522, 2011;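 active = inhibition above the screen-wide mean plus twice its standard deviation, cut at about 32% in these data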
* marks the source's active call; other numbers are inactive results; / = no result given.

SMILES	SR-BI uptake up	Efflux pump mplx	CaV13 ICDI inh	SR-BI DiI inh	FN deposit inh	Yeast cmpd fluor	Mdr1 pump inh	Cdr2 pump inh	Cdr1 pump inh
CCOc1ccc(C(=O)NCc2ccco2)cc1	12.9	1.2*	-8.0	-12.9	/	104.6	0.0	108.0	-0.1
CC(/C=C1\SC(=S)N(NC(=O)c2ccncc2)C1=O)=C\c1ccccc1	-10.5	0.4	-18.6	10.5	2.7	87.6	-0.1	86.9	-0.2
CCC(NC(=O)c1cc(COc2ccc(OC)cc2Cl)on1)c1ccncc1 (configuration not stated)	-28.6	-0.1	-5.5	28.6	7.7	82.2	0.0	93.2	-0.4
O=C1C(Cc2ccccc2)Nc2ncnc(N3CCN(c4ccccc4)CC3)c2N1Cc1ccc(Cl)cc1 (configuration not stated)	-3.2	103.9*	-5.6	3.2	0.5	104.5	108.6*	100.7	88.6*
CCOc1ccccc1-c1nc(C(N)=O)c2[nH]c(=O)n(-c3cccc(C)c3)c2n1	9.7	0.7*	-5.5	-9.7	/	94.4	0.9	114.4	1.4
Cc1ccc(/C=N/Nc2nncc(-c3ccccc3)n2)o1	-8.9	0.0	2.2	8.9	4.7	/	/	/	/
O=C(C[C@@H]1CC[C@H]2[C@@H](COC[C@H](O)CN2Cc2ccc(Oc3ccccc3)cc2)O1)Nc1nccs1	/	/	/	/	-8.7	/	/	/	/
CNC[C@H]1Oc2ccc(N(C)C)cc2CC(=O)N([C@@H](C)CO)C[C@H]1C	/	/	/	/	-2.1	/	/	/	/
Cc1ccc(C(=O)Nc2nc3ccc(S(C)(=O)=O)cc3s2)o1	94.9*	-0.1	-4.0	-94.9	-4.1	/	/	/	/
CCOc1ccc(CCNC(=O)COC(=O)c2cc([N+](=O)[O-])ccc2N2CCOCC2)cc1OCC	-62.0	9.2*	-2.4	62.0	-5.7	81.2	0.0	86.9	-0.1
Cc1ccc(S(=O)(=O)Nc2cc(-c3ccccc3)nn2C)cc1	/	0.5*	-4.7	/	-2.5	96.6	-0.2	97.7	0.0
CCCCC(CC)Cn1c(O)c(/C=C2\C=NN=C2c2ccccc2)sc1=S (configuration not stated)	3.2	8.3*	-4.7	-3.2	-1.9	101.8	0.1	126.8	0.4
CCOC(=O)N/N=C/c1cn(CCCOc2ccccc2)c2ccccc12	-62.2	-0.3	-5.5	62.2	0.9	/	/	/	/
CN(C)Cc1c(O)ccc2c1O/C(=C\C=C\c1ccccc1)C2=O	/	0.6*	-181.5	/	2.4	83.3	0.1	103.8	-0.4
O=C(c1cnccn1)N1CC[C@@H]2[C@@H](CO)Nc3ccc(-c4ccccc4)cc3[C@@H]21	/	/	/	/	-15.1	/	/	/	/
CN1C(=O)c2cc(NC(=O)c3cnccn3)ccc2OC[C@@H]2O[C@H](CC(=O)NCC3CC3)CC[C@@H]21	/	/	/	/	-2.6	/	/	/	/
CC(/C=C/c1ccccc1)=N\Nc1nc(C)cc(C)n1	/	5.5*	-4.6	/	9.0	100.2	-0.1	112.0	-0.1
Cc1ccc(CSc2nnc(CCNC(=O)OC(C)(C)C)o2)cc1	-15.6	0.8*	-20.3	15.6	0.3	99.3	-0.1	95.4	0.0
COc1ccc(OCc2cc(C(=O)N(C)C3CCOC3)no2)c(Cl)c1 (configuration not stated)	-2.7	0.2	-5.1	2.7	3.3	90.1	-0.2	93.5	-0.1
COc1ccc(-c2nnn(Cc3ccccc3)n2)cc1OC	-3.6	0.2	-18.5	3.6	0.8	/	/	/	/
COc1ccccc1CNC(=O)C(=O)NCC1OCCN1S(=O)(=O)c1ccc(Br)cc1 (configuration not stated)	-33.2	1.0	/	33.2	/	110.0	-0.1	110.2	0.0
Cc1ccc(C(=O)COc2ccccc2-c2ccccc2)cc1C	-7.7	12.6*	-4.4	7.7	/	99.8	-0.1	91.4	0.5
COc1ccc(OCc2cc(C(=O)NC(C)Cc3ccccn3)no2)c(Cl)c1 (configuration not stated)	-16.4	1.6*	-1.3	16.4	-37.0	107.8	0.1	95.6	0.0
Cn1cccc1/C=C1\SC(=S)N(NC(=O)c2ccc(F)cc2)C1=O	-16.3	0.0	-4.5	16.3	-7.5	91.9	-0.1	86.9	-0.1
Cc1cc(NC(=O)CCC(=O)N(CC(=O)NC2CCCC2)Cc2ccc(F)cc2)no1	-7.3	0.0	-5.6	7.3	-7.1	110.0	0.1	114.4	0.1
SMILES	SR-BI uptake up	Efflux pump mplx	CaV13 ICDI inh	SR-BI DiI inh	FN deposit inh	Yeast cmpd fluor	Mdr1 pump inh	Cdr2 pump inh	Cdr1 pump inh
CC1CCc2c(C(=O)Nc3ccc(OC(F)(F)F)cc3)csc2C1 (configuration not stated)	32.3	18.9*	-4.3	-32.3	10.6	98.6	-0.1	103.6	0.0
COc1ccc(S(=O)(=O)N2C[C@@H](O)COC[C@@H]3O[C@@H](CC(=O)NCCCN4CCOCC4)CC[C@H]32)cc1	/	/	/	/	2.0	/	/	/	/
CCCCc1nc(C(N)=O)c2[nH]c(=O)n(-c3ccc(OC)c(OC)c3)c2n1	17.4	-0.1	/	-17.4	/	/	/	/	/
C[C@@H]1CN(C(=O)c2cc(COc3cccc(C(F)(F)F)c3)on2)C[C@H](C)O1	11.1	0.5*	-6.6	-11.1	-2.4	97.6	-0.2	105.1	-0.1
C[C@@H]1CN([C@@H](C)CO)C(=O)c2c(c3ccccc3n2C)-c2ccccc2CO[C@H]1CN(C)C(=O)Nc1cccc(C(F)(F)F)c1	/	/	/	/	5.7	/	/	/	/
COC(=O)[C@@H]1C[C@@H]2CC[C@@H](O)C[C@@H]2N1Cc1ccc(Cl)cc1	13.9	-0.1	-4.2	-13.8	-6.9	/	/	/	/
Clc1ccc(-c2n[nH]c3c2CCC3)cc1Cl	/	0.6*	/	/	/	93.7	0.0	103.6	-0.3
O=C(Nc1ccc2c(c1)[C@@H]1C[C@H](CC(=O)N3CCc4ccccc4C3)O[C@H](CO)[C@@H]1O2)C1CCC1	/	/	/	/	7.9	/	/	/	/
CCOc1ccc(CNC(=O)CCCc2cn(C)c3ccccc23)cc1	-84.7	0.1	-2.5	84.7*	1.7	/	/	/	/
